rCAG RNA binder = binds r(CAG) RNA repeats. r(CAG) RNA repeat, TO-PRO-1 dye displacement fluorescence. inhibition, % at 3 µM. actives 1.3% (n = 370,000). AID 651821;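 active = inhibition above the plate cutoff, the mean of all test compounds on that plate plus 3 SD, cut at about 35% in these data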;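 also: 0% = DMSO alone and 100% = 100 µM mitoxantrone as full dye displacement; higher means more dye released from RNA so lower well fluorescence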
TCR-CD3 inh = inhibitors of human TCR-CD3 interaction; actives 0.37% (n = 360,000); TAMRA-labeled TCR probe fluorescence, biochemical; inhibition, % at 9.4 µM; AID 651800; in the data active = inhibition above about 19%;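 also: recombinant mutant TCR 2C K166C tagged with TAMRA read by polarization; 0% = receptor in buffer alone and 100% = receptor with positive control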
HTRA1 inh = inhibitors of human serine peptidase HTRA1; Q92743; recombinant HTRA1, FP-rhodamine activity-based probe, fluorescence polarization; inhibition, % at 5.96 µM; actives 0.5% (n = 340,000); AID 504803; in the data active = inhibition above about 36%;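 also: 0% = enzyme with DMSO and 100% = wells lacking enzyme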
mABHD4 FP = inhibitors of mouse ABHD4. Q8VD66. purified mABHD4, FP-Rh probe fluorescence polarization. inhibition, % at 8.92 µM. actives 0.54% (n = 370,000);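 active = inhibition exceeding the mean over every tested compound plus 3 SD, cut at about 30% in these data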;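 also: 0% = plate median of compound wells and 100% = S159A mutant with DMSO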
Target sequence (Q8VD66 whole entry, looked up): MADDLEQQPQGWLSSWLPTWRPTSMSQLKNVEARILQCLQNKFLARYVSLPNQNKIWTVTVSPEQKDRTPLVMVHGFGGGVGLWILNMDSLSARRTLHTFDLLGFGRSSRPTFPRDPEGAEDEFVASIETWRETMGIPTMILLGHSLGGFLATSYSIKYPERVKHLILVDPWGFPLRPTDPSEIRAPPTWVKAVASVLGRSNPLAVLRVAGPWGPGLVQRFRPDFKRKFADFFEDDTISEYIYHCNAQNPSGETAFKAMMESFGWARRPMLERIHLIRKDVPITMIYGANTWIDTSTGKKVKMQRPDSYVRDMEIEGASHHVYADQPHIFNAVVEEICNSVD
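Assay system: Wild-type mouse ABHD4 protein | Medium: HEPES pH 7.0 buffer, 150 mM NaCl, 0.01% Pluronic F-127 | Incubation: Enzyme–compound pre-incubation 45 min, then probe 60 min, both 25 °C | Technique: Fluorescence polarization with parallel and perpendicular emission, 525/598 nm | Evaluation: % inhibition of FP-Rh probe binding versus controls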
SIAE inh = human SIAE inhibition, primary screen | SIAE FP-Rh probe binding, fluorescence polarization | inhibition, % at 9.66 µM | Q9HAT2 | actives 0.69% (n = 370,000);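 active = inhibition above a cutoff: mean of compounds within the control limits plus 3 SD of those, cut at about 17% in these data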;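 also: 0% = plate median of compound wells and 100% = probe without SIAE protein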
mABHD4 conf = ABHD4 (mouse) inhibition, FP confirmation | shares compounds with mABHD4 FP | purified mABHD4, FP-Rh probe fluorescence polarization | inhibition, % at 8.92 µM | actives 55% (n = 1,800);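 active = mean inhibition across replicates above the hit cutoff set in the primary screen, cut at about 30% in these data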;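 also: 0% = wild-type ABHD4 with DMSO and 100% = catalytically dead S159A mutant with DMSO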
* = called active by the depositor; / = not tested or not shown; ! = repeats disagree. Shown are actives, neighbours in structure and some others; about 2.5% of the full set was active somewhere.

SMILES	rCAG RNA binder	TCR-CD3 inh	HTRA1 inh	mABHD4 FP	SIAE inh	mABHD4 conf
CCCCC1CC(CSc2ncn[nH]2)OC1=O (centres undefined)	-1	1	2	79*	5	-13
Nc1ccc2c(c1)-c1ccccc1S(=O)(=O)N2	25	0	30	50*	14	31*
Cc1cc(C)n(CC(=O)Nc2ccc3c(c2)OCO3)c(=O)c1C#N	-1	2	-5	31*	4	-8
O=C(N[C@H](C(=O)N1CCC[C@H]1C(=O)NCc1ccccc1)C1CCCCC1)c1ccccc1	0	6	/	3	3	/
Cc1nc(N)sc1-c1csc(N(C)c2ccc(O)cc2)n1	19	6	27	34*	9	10
O=S(=O)(c1ccc(Br)cc1)N1CCN(c2ccccc2)CC1	-3	-2	8	-8	-8	/
O=C(C1=NN[C@@H]2C(=O)N(c3ccccc3C(F)(F)F)C(=O)[C@H]12)C(c1ccccc1)c1ccccc1	11	4	-4	-13	3	/
CCc1ccccc1N=Nc1c(N)[nH]n(-c2ccccc2)c1=O	15	/	/	34*	12	45*
O=C(CN1CCc2[nH]c3ccccc3c2C1)N1CCCCC1	0	-5	1	-2	0	/
Cc1cc(NCCCCCCCNc2cc(C)nc3cc([N+](=O)[O-])ccc23)c2ccc([N+](=O)[O-])cc2n1	18	-10	8	32*	4	40*
COc1ccc(NC(=O)CSc2nc3nc(-c4cccs4)cc(C(F)(F)F)c3c(=O)[nH]2)c(OC)c1	19	6	-12	2	0	/
O=C(NNc1ccccn1)C(=O)NNS(=O)(=O)c1ccc(Cl)cc1	0	2	6	58*	-2	55*
COC(=O)c1ccccc1NC(=O)NC1CCCCC1	-3	-1	7	-3	-14	/
CCOC(=O)N1CCN(C(=O)CCS(=O)(=O)c2ccc3c(c2)CCN3C(=O)CC)CC1	-4	1	-1	-6	-4	/
CCOC(=O)c1c(-c2ccccc2)[nH]c2ccc(O)cc12	-3	-6	-9	31*	5	42*
Cc1ccc(S(=O)(=O)Nc2ccccc2C(N)=O)cc1	2	-1	8	0	5	/
COc1ccccc1N1CC(C(=O)Nc2nnc(SCc3cccnc3)s2)CC1=O (centres undefined)	2	1	1	5	-1	/
CCc1nc2nc(C)cc(Nc3cccc(C(F)(F)F)c3)n2n1	-3	-1	5	-1	4	/
CC(=O)Oc1c(C)c(OC(C)=O)c2c(c1C(C)=O)OC1CC(=O)C(C(C)=O)=C(O)C21C (centres undefined)	9	-1	-1	7	1	/
O=C(O)c1cccc2c1-c1ccccc1/C2=N\Nc1ccccc1	29	7	1	38*	2	23
COc1ccc(/C=C2/SC(=S)N(CCC(=O)O)C2=O)cc1	11	-1	1	3	-1	/
O=C(NNC(=O)c1nc2ccccc2[nH]1)OCc1ccccc1	-1	0	3	36*	5	13
NC(=Nc1ccc(N)cc1)C(N)=Nc1ccc(N)cc1	13	-6	13	31*	9	-3
COc1ccc(CCCc2nnc(SCC(=O)Nc3ncc(C)s3)o2)cc1	-1	1	-3	4	2	/
OCC[C@H]1C[C@@H](O)[C@H](O)[C@]2(OCCc3ccccc32)O1	2	-3	8	35*	0	1
SMILES	rCAG RNA binder	TCR-CD3 inh	HTRA1 inh	mABHD4 FP	SIAE inh	mABHD4 conf
O=C(COC(=O)c1ccccc1-c1ccccc1[N+](=O)[O-])c1ccccc1	1	1	-16	-9	-1	/
CCCCCC[N+](C)(C)CCSSCC[N+](C)(C)CCCCCC	3	9	0	7	-2	/
CCOc1cccc2sc(NN)nc12	34	2	32	71*	13	71*
Cc1nc(N2CCN(Cc3nc4ccccc4[nH]3)CC2)c2oc3ccccc3c2n1	6	-2	-13	-9	-2	/
COc1cc([C@@H]2CC=C(C(=O)O)[C@H](c3ccccc3)N2S(=O)(=O)c2ccc(C)cc2)cc(OC)c1OC	28	-4	-1	13	2	/
Cc1ccc(/C=N/Nc2cc(C)nc(NCc3ccccc3)n2)cc1	5	-3	-23	34*	1	60*
Cc1nc(NC(=O)COc2ccccc2)sc1C(=O)Nc1ccccc1	4	-3	-32	49*	0	50*
Cc1ccn2c(NC3CCCCC3)c(-c3cccc(-c4cccc(Cl)c4)c3)nc2c1	5	-5	-7	38*	2	54*
O=C(/C=C/c1ccc([N+](=O)[O-])cc1)c1ccccc(=O)c1O	17	2	27	43*	14	12
CCCCNc1c(-c2ccc(SC3CCCCC3)cc2)nc2cnccn12	-4	1	-17	34*!	14	14
CCCCC(=O)Nc1ccc(N2CCN(C(=O)CC)CC2)cc1	-5	3	2	5	-6	/
Cc1cc(C(F)(F)F)n(-c2nc(C(=O)NNS(=O)(=O)c3ccccc3)cs2)n1	22	-6	-4	-6	-3	/
Cc1cnc(NC(=O)CSc2nnc(Cc3ccccc3)n2C)s1	-6	-7	5	11	1	/
CCOc1ccccc1C1C(C(N)=O)=C(C)Nc2nc(CCCO)nn21 (centres undefined)	2	-5	-7	31*	-4	8
Oc1ccc2[nH]cc(CCc3ccccc3)c2c1-c1ccccc1	7	/	/	33*	6	16
Cc1c(C(=O)O)cccc1-n1c(C)cc(/C=N/Nc2ccc([N+](=O)[O-])cn2)c1C	26	-4	14	30*	7	48*
COc1ccccc1N1CCN(C(CNS(=O)(=O)c2ccccc2)c2cccnc2)CC1 (centres undefined)	/	/	6	/	/	/
CCOc1ccc(NC(=NCc2ccc3c(c2)OCO3)SC2CC(=O)N(c3ccc(OCC)cc3)C2=O)cc1 (centres undefined)	4	3	7	-5	-8	/
Cn1cc(CCC(=O)N2CCCC(Nc3ccc(F)cc3)C2)cn1 (centres undefined)	0	9	3	7	3	/
COc1ccc(CCNc2ccc(C(=O)O)cc2[N+](=O)[O-])cc1OC	2	7	-17	45*	5	43*
O=c1ccc2nc3ccccc3sc-2c1	20	14	/	66*	13	37*
O=C(NNc1ccccn1)C(=O)NNS(=O)(=O)c1ccc(F)cc1	1	4	2	36*	7	30*
O=C(O)c1ccc(NCCC2=CCCCC2)c([N+](=O)[O-])c1	18	-3	-5	41*	1	45*
COc1cccc(C(=O)C2CCCN(Cc3cn[nH]c3C3CCCCC3)C2)c1 (centres undefined)	-5	5	/	-6	0	/
CCCCCCCN1CCN=C1Nc1ccccc1	3	6	0	0	-3	/
